Source: ChEMBL document CHEMBL3286113, “New potent antibacterial oxazolidinone (MRX-I) with an improved class safety profile” (J Med Chem, 2014)
In brackets after ≈: the same amount, converted by molar mass.

Tests used:
[1] = molecular target: T1, Amine oxidase [flavin-containing] A (Homo sapiens, UniProt P21397); experiment: Inhibition of human recombinant MAO-A expressed in yeast after 1 hr by luciferin-based luminescence assay
T1 sequence (P21397 whole entry): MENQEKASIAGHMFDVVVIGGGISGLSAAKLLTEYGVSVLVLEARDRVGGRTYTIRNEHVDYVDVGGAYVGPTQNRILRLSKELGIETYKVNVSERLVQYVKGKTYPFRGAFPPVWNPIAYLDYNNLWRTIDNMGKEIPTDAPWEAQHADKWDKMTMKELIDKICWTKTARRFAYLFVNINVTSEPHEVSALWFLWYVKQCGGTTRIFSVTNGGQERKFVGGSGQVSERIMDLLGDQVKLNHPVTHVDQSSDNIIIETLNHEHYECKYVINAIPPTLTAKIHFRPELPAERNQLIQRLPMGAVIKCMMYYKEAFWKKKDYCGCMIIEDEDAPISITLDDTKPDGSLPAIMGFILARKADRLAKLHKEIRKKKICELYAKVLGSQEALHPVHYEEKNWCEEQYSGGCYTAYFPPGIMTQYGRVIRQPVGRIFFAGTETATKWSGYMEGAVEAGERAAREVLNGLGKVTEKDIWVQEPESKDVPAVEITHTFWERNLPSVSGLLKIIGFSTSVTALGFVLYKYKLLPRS

[2] = Myelosuppression activity against human CD34-positive blood stem/progenitor cells assessed as growth inhibition after 9 to 10 days by CellTiter-Glo luminescent assay
Staphylococcus aureus [3] = experiment: Antibacterial activity against methicillin-resistant Staphylococcus aureus; type: functional
Staphylococcus aureus [4] = experiment: Antibacterial activity against methicillin-resistant Staphylococcus aureus SAU1009; type: functional
Method in brief: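 MIC against MRSA strain SAU1009.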

Enterococcus faecalis = experiment: Bacteriostatic activity against vancomycin-sensitive Enterococcus faecalis; type: functional
Enterococcus faecium [5] = experiment: Bacteriostatic activity against vancomycin-sensitive Enterococcus faecium; type: functional
Enterococcus = experiment: Bacteriostatic activity against vancomycin-sensitive Enterococcus; type: functional
Enterococcus faecium [6] = experiment: Bacteriostatic activity against vancomycin-resistant Enterococcus faecium; type: functional

## Cn1nnc(-c2ccc(-c3ccc(N4C[C@H](COP(=O)(O)O)OC4=O)cc3F)cn2)n1 [TEDIZOLID PHOSPHATE]
[1]
  IC50: 4 µM
[2]
  IC50: 0.2 µg/mL
Staphylococcus aureus [3]
  MIC90: 0.5 µg/mL

## Cn1nnc(-c2ccc(-c3ccc(N4C[C@H](CO)OC4=O)cc3F)cn2)n1 [TEDIZOLID]
Staphylococcus aureus [4]
  MIC: 0.25 µg/mL (≈ 0.675 µM)

## CN[C@H](CC(C)C)C(=O)N[C@H]1C(=O)N[C@@H](CC(N)=O)C(=O)N[C@H]2C(=O)N[C@H]3C(=O)N[C@H](C(=O)N[C@H](C(=O)O)c4cc(O)cc(O)c4-c4cc3ccc4O)[C@H](O)c3ccc(c(Cl)c3)Oc3cc2cc(c3O[C@@H]2O[C@H](CO)[C@@H](O)[C@H](O)[C@H]2O[C@H]2C[C@](C)(N)[C@H](O)[C@H](C)O2)Oc2ccc(cc2Cl)[C@H]1O [VANCOMYCIN]
Enterococcus faecalis
  MIC50: 0.5 µg/mL (≈ 0.345 µM)
  MIC90: 1 µg/mL (≈ 0.69 µM)
Enterococcus faecium [5]
  MIC50: 0.5 µg/mL (≈ 0.345 µM)
  MIC90: 0.5 µg/mL (≈ 0.345 µM)
Enterococcus
  MIC50: 0.5 µg/mL (≈ 0.345 µM)
  MIC90: 2 µg/mL (≈ 1.38 µM)
Enterococcus faecium [6]
  MIC50: > 128 µg/mL
  MIC90: > 128 µg/mL
